ASAP1 GAP inh – inhibitors of human ASAP1 ArfGAP activity, primary screen, biochemical, fluorescence polarization. ASAP1-stimulated ARF1 GTP hydrolysis, GDP FP detection. Arf-GAP with SH3 domain, ANK repeat and PH domain-containing protein 1 (Homo sapiens), …. actives 0.19% (n = 360,000). inhibition, % at 16.5 µM; in the data active means inhibition above about 25%;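 further: 0% = vehicle with enzyme and substrate and 100% = no enzyme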
ARFGAP1 inh – inhibitors of rat ARFGAP1 GAP activity, primary screen, biochemical, fluorescence polarization, GDP tracer; ADP-ribosylation factor GTPase-activating protein 1 (Rattus norvegicus), Q62848; Arfgap1-stimulated ARF1 GTP hydrolysis, GDP FP detection; inhibition, % at 16.5 µM; actives 0.26% (n = 360,000);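 active means inhibition above a per-plate limit, mean inhibition of low control wells plus 3 SD, cut at about 25% in these data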;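 further: 0% = DMSO wells with enzyme and 100% = wells lacking Arfgap1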
Target sequence (Q62848 1-136 limits assumed): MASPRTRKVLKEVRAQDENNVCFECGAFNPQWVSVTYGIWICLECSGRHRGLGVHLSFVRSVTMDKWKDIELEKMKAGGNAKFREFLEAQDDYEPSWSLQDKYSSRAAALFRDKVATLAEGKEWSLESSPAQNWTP
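Material: rat Arfgap1 catalytic domain, aa 1-136; also added: human ARF1(Δ1-17)-GTP substrate; compound dosing: one concentration, 16.5 µM, DMSO 1.26%; incubation: GTP hydrolysis reaction 2 h at 25 °C; measured by: Tracer-displacement fluorescence polarization with EDTA stop, 620/688 nm; evaluation: % inhibition from polarization; repeats: one replicate per compound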
Granule exo inh – LAMP-1 surface exposure blockers, TALL-104 cells – cell-based, flow cytometry, MLPCN library, primary screen | AID 651702, 2012 | TALL-104 LAMP-1 surface exposure; cells stimulated with thapsigargin and PMA | inhibition, % at 10 µM | actives 0.66% (n = 360,000);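 active means inhibition above about 55%, limit read from the data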
V-ATPase pHluor – regulators of yeast V-ATPase proton pumping, primary screen, pHLuorin cytosolic pH fluorescence; S. cerevisiae; AID 504577, 2011; response, % at 10 µM; actives 0.37% (n = 350,000); in the data active means response mostly above about 7.3%, no sharp cut-off; inactive means mostly below about 5.4%; further: actives read high
NRP1-CendR mod – modulators of CendR peptide binding to NRP-1, primary screen, biochemical, fluorescence polarization, uHTS | Neuropilin-1 (Homo sapiens), O14786 | AID 602438, 2012 | FAM-RPARPAR peptide binding to NRP-1 | inhibition, % at 25 µM | actives 0.85% (n = 360,000);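 active means inhibition or corrected inhibition above about 18%, plus a signal ratio from 0.5 to 1.5, limit read from the data, passing the limit was not always enough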
Active calls of the source: *. Hits are enriched below; roughly 2.2% of the tested compounds scored in any of these assays.

`Cc1ccc(C(=O)CSc2cc(C)nc(SCC(=O)c3ccccc3)n2)cc1` gave ASAP1 GAP inh 5, ARFGAP1 inh 7, Granule exo inh 5, V-ATPase pHluor 3 and NRP1-CendR mod 1.
`CC(C)(C)OC(=O)C[C@H]1C/C=C\C[C@@H](CC(=O)N[C@@H](CO)Cc2ccccc2)C(=O)NCCOC1=O` gave ASAP1 GAP inh 9, ARFGAP1 inh 7, Granule exo inh 8, V-ATPase pHluor 1 and NRP1-CendR mod 36*.
OC(c1ccccc1)(c1ccccc1)C1CCN(CCCOc2ccccn2)CC1 was read as ASAP1 GAP inh -15 and ARFGAP1 inh 0.
COc1ccc(/C=C/C(=O)O)cc1S(=O)(=O)Nc1ccc2c(c1)OCO2 was read as ASAP1 GAP inh 6, ARFGAP1 inh -6, Granule exo inh 0, V-ATPase pHluor -4 and NRP1-CendR mod 26*.
CCOC(=O)[C@]12CCCC=C1N(CCC1=CCCCC1)C(=O)[C@H](CC(=O)NCc1cccc(C(F)(F)F)c1)C2 was read as ASAP1 GAP inh 12, ARFGAP1 inh 2, Granule exo inh -8 and NRP1-CendR mod 2.
For COC(=O)C1=C(C)NC(C)=C(C(=O)OCC(C)C)C1c1ccccc1[N+](=O)[O-] (configuration not stated) the results were ASAP1 GAP inh 16, ARFGAP1 inh -7, Granule exo inh 68* and NRP1-CendR mod -13.
For COc1ccc(/C=N/NC(=O)c2ccccc2Cl)cc1CSc1nc2ccccc2s1 the results were ASAP1 GAP inh 8, ARFGAP1 inh 5, Granule exo inh -2, V-ATPase pHluor 0 and NRP1-CendR mod 31*.
O=C(COc1ccc(Cl)cc1)Nc1cc2c3c(c1)CC(=O)N3CCC2 was read as ASAP1 GAP inh -2, ARFGAP1 inh -8, Granule exo inh 34, V-ATPase pHluor 1 and NRP1-CendR mod 10.
`COC(=O)c1cnc(Oc2ccc(NC(=O)NC(=O)c3ccccc3Cl)cc2)cc1C(F)(F)F` gave ASAP1 GAP inh 6, ARFGAP1 inh 2, Granule exo inh -2, V-ATPase pHluor 3 and NRP1-CendR mod 29*.
For CCc1ccc(NC(=O)CCc2c(C)nn(-c3ccc(N4CCOCC4)nn3)c2C)cc1 the results were ASAP1 GAP inh 4, ARFGAP1 inh -9, Granule exo inh -1, V-ATPase pHluor 3 and NRP1-CendR mod 7.
Cc1cccc(-c2nsc(SCC(=O)c3ccc(Cl)cc3)n2)c1 was read as ASAP1 GAP inh 8, ARFGAP1 inh 3, Granule exo inh -4, V-ATPase pHluor -4 and NRP1-CendR mod 45*.
Cn1ccc2c(-c3cccc4ccccc34)cc3c(c21)C1CCC3C1 (configuration not stated) was read as ASAP1 GAP inh 0, ARFGAP1 inh 12, Granule exo inh 3 and NRP1-CendR mod 2.
`CC(C)C(=O)N1CCC1(C)C(=O)Nc1cccc(Oc2ccccc2)c1` (configuration not stated) gave ASAP1 GAP inh 0, ARFGAP1 inh 6, Granule exo inh 8 and NRP1-CendR mod -4.
Nc1ccn([C@@H]2O[C@H](C(=O)N[C@H](Cc3ccccc3)C(=O)N3CCN(CC(=O)N4CCCC4)CC3)[C@@H](O)[C@H]2O)c(=O)n1 was read as ASAP1 GAP inh 4 and ARFGAP1 inh -7.
For CCC1(C)Nc2ccccc2C(=O)N1O (configuration not stated) the results were ASAP1 GAP inh -7, ARFGAP1 inh -8, Granule exo inh 0, V-ATPase pHluor 16 and NRP1-CendR mod 26*.
`CC1=C(c2ccccc2)C(=O)C(C)(C)CC1=O` gave ASAP1 GAP inh -4 and ARFGAP1 inh 12.

Screens: PubChem BioAssay, several laboratories
